Laboratory results published in ChEMBL document CHEMBL1144934, “Efficacious and orally bioavailable thrombin inhibitors based on a 2,5-thienylamidine at the P1 position: discovery of N-carboxymethyl-d-diphenylalanyl-l-prolyl[(5-amidino-2-thienyl)methyl]amide” (J Med Chem, 2003).
pKi: −log10 of the molar value.

Columns and labels:
[1] = target: Prothrombin (Homo sapiens, UniProt P00734); test: In vitro inhibition constant (Ki) against human thrombin
[2] = organism: Rattus norvegicus; test: In vitro concentration of inhibitor to double the activated partial thromboplastin time was evaluated in rat; type: functional
[3] = system: Rattus norvegicus; test: Ex vivo activated clotting time was measured in rat plasma at 1 mg/kg; type: functional
[4] = organism: Homo sapiens
[5] = organism: Rattus norvegicus; test: Ex vivo concentration of inhibitor to double the activated clotting time was measured in rat plasma; type: functional
[6] = system: Rattus norvegicus; test: In vivo inhibition of thrombus formation in thromboplastin-induced deep vein thrombosis (DVT) rat model after iv bolus dosing at 1 mg/kg; type: functional
[7] = Area under curve (AUC) was measured after oral dosing at 30 mg/kg in rat; type: ADME, organism-based; design: dose 30 mg/kg, route oral; details: in vivo
[8] = Maximal plasma concentration in rats after 30 mg/kg oral dose; type: ADME, organism-based; design: dose 30 mg/kg, route oral; details: rat
[9] = In vitro metabolic stability was determined using liver S9 fraction from monkey at initial concentration of 20 uM; type: ADME, subcellular; details: simiiformes, read-out: Recovery
How it was run: (§1)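 Liver S9 (9000g supernatant of homogenate in Tris-acetate pH 7.4, KCl, EDTA) from rat, dog, monkey (pooled, n = 2) or human (n = 2); 20 µM final compound with NADPH generating system and S9 6.72 mg/mL in 100 mM phosphate pH 7.4, 37 °C. Samples methanol-deproteinized, HPLC; recovery after 30 min reported; no-NADPH control.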

[10] = In vitro metabolic stability was determined using liver S9 fraction from human at initial concentration of 20 uM; type: ADME; details: liver S9 fraction, read-out: Recovery; how it was run: as §1
[11] = In vitro metabolic stability was determined using liver S9 fraction from rat at initial concentration of 20 uM; type: ADME; details: read-out: Recovery; how it was run: as §1
[12] = In vitro metabolic stability was determined using liver S9 fraction from dog at initial concentration of 20 uM; type: ADME, Canis lupus familiaris; details: read-out: Recovery; how it was run: as §1
[13] = Bioavailability in rat; type: ADME, organism-based; details: in vivo
[14] = Half life of compound was determined after intravenous dosing at 10 mg/kg in rat; type: ADME, organism-based; design: dose 10 mg/kg, route intravenous; details: in vivo
How it was run: (§2)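 Male Sprague–Dawley rats (250–300 g), femoral artery and vein cannulated under light ether anesthesia; after recovery, 10 mg/kg given via femoral vein. Arterial blood sampled at 0, 1, 5, 15, 30, 60, 90, 120, 180, 240 min, collected into heparinized tubes, deproteinized with 2 volumes methanol, centrifuged; supernatant analyzed by HPLC (0.1% TFA/acetonitrile 81:19).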

[15] = Area under curve (AUC) was determined after intravenous dosing at 10 mg/kg in rat; type: ADME, organism-based; design: dose 10 mg/kg, route intravenous; details: in vivo; how it was run: as §2
[16] = Steady state volume of distribution (Vdss) was determined after intravenous dosing at 10 mg/kg in rat; type: ADME, organism-based; design: dose 10 mg/kg, route intravenous; details: in vivo, read-out: Vdss; how it was run: as §2
[17] = Clearance value was determined after intravenous dosing at 10 mg/kg in rat; type: ADME, organism-based; design: dose 10 mg/kg, route intravenous; details: in vivo; how it was run: as §2

Row | SMILES | pKi [1] | AUC [7] [ng·h/mL] | Cmax [8] [ng/mL] | APTT [2] [µM] | ACT [3] | APTT [4] [µM] | Concentration to double activated clotting time [5] [µM] | inhibition in vivo at 1 mg/kg [6] [%] | remaining at 20 µM [9] [%] | remaining at 20 µM [10] [%] | remaining at 20 µM [11] [%] | remaining at 20 µM [12] [%] | bioavailability [13] [%] | half-life [14] [min] | AUC [15] [ng·h/mL] | Vd [16] [L/kg] | clearance [17] [mL/min/kg]
1 | CN(C(=O)C(NS(=O)(=O)c1ccc2ccccc2c1)c1ccc(C(=N)NN)cc1)C1CCCC1 (stereo not given) | 9.40 | – | – | – | – | – | – | – | – | – | – | – | – | – | – | – | –
2 | CC1CNc2c(cccc2S(=O)(=O)N[C@@H](CCCNC(=N)N)C(=O)N2CC[C@@H](C)C[C@@H]2C(=O)O)C1 (stereo not given in full) [ARGATROBAN] | – | – | – | 2.5 | 1.9 | 0.57 | 1.97 | 82 | – | – | – | – | – | – | – | – | –
3 | COC(=O)N[C@@H](C(=O)N1CCC[C@H]1C(=O)NCc1csc(C(=N)N)c1)C(c1ccccc1)c1ccccc1 | 9.22 | – | 8600 | 5.2 | 3.7 | 0.37 | 6.86 | 98 | < 10 | 13 | 49 | 83 | 7 | 45 | 102000 | 0.23 | 1.7
4 | COC(=O)N[C@@H](C(=O)N1CCC[C@H]1C(=O)NCc1ccc(C(=N)N)cc1)C(c1ccccc1)c1ccccc1 | – | 9900 | 4000 | – | 6.8 | – | – | 100 | 39 | 86 | 80 | 65 | 6 | 69 | 56800 | 0.174 | 3
5 | N=C(N)c1ccc(CNC(=O)[C@@H]2CCCN2C(=O)[C@H](NS(N)(=O)=O)C(c2ccccc2)c2ccccc2)cc1 | – | 4530 | 2800 | 1.24 | 11 | 0.14 | 1.23 | 100 | 87 | 92 | 90 | 93 | 8 | 45 | 19700 | 0.297 | 8.6
6 | COC(=O)N[C@@H](C(=O)N1CCC[C@H]1C(=O)NCc1ccc(C(=N)N)s1)C(c1ccccc1)c1ccccc1 | 10.82 | 7100 | 4100 | 2.85 | 5.2 | 0.34 | 3.75 | 93 | < 10 | 38 | 60 | 91 | 8 | 53 | 31200 | 0.152 | 5.4
7 | N=C(N)c1ccc(CNC(=O)[C@@H]2CCCN2C(=O)[C@H](NS(N)(=O)=O)C(c2ccccc2)c2ccccc2)o1 | 9.37 | 2270 | 1000 | – | – | – | – | – | – | – | – | – | – | – | – | – | –
8 | N=C(N)c1ccc(CNC(=O)[C@@H]2CCCN2C(=O)[C@H](NS(N)(=O)=O)C(c2ccccc2)c2ccccc2)s1 | – | 4700 | – | 1.5 | – | 0.19 | 2.09 | 100 | 81 | 86 | 84 | 96 | 11 | 34 | 14400 | 0.31 | 11.6
9 | COC(=O)N[C@@H](C(=O)N1CCC[C@H]1C(=O)NCc1ccc(C(=N)N)nc1)C(c1ccccc1)c1ccccc1 | 10.77 | 26100 | 14000 | – | 6 | – | – | 100 | – | – | – | – | 11 | 81 | 80400 | 0.139 | 2.1

Now from value to molecule, other results behind:

Row | pKi [1] | AUC [7] [ng·h/mL] | Cmax [8] [ng/mL] | SMILES | APTT [2] [µM] | ACT [3] | APTT [4] [µM] | Concentration to double activated clotting time [5] [µM] | inhibition in vivo at 1 mg/kg [6] [%] | remaining at 20 µM [9] [%] | remaining at 20 µM [10] [%] | remaining at 20 µM [11] [%] | remaining at 20 µM [12] [%] | bioavailability [13] [%] | half-life [14] [min] | AUC [15] [ng·h/mL] | Vd [16] [L/kg] | clearance [17] [mL/min/kg]
10 | 10.89 | 2000 | 1300 | N=C(N)c1ccc(CNC(=O)[C@@H]2CCCN2C(=O)[C@H](NCC(=O)O)C(c2ccccc2)c2ccccc2)cc1 | – | – | – | – | – | 80 | 97 | 87 | 95 | – | – | – | – | –
11 | 11.30 | 1420 | 1300 | CS(=O)(=O)N[C@@H](C(=O)N1CCC[C@H]1C(=O)NCc1ccc(C(=N)N)s1)C(c1ccccc1)c1ccccc1.N=C(N)c1ccccc1 | – | – | – | – | – | – | – | – | – | – | – | – | – | –
12 | – | 4100 | 1600 | N=C(N)c1ccc(CNC(=O)[C@@H]2CCCN2C(=O)[C@H](NS(N)(=O)=O)C(c2ccccc2)c2ccccc2)cn1 | – | – | – | – | – | – | – | – | – | – | – | – | – | –
13 | 9.77 | – | 4600 | COC(=O)N[C@@H](C(=O)N1CCC[C@H]1C(=O)NCc1cc(C(=N)N)cs1)C(c1ccccc1)c1ccccc1 | – | – | – | – | – | – | – | – | – | – | – | – | – | –
14 | 11.00 | – | – | N=C(N)c1ccc(CNC(=O)[C@@H]2CCCN2C(=O)[C@H](NCCC(=O)O)C(c2ccccc2)c2ccccc2)s1 | – | – | – | – | – | – | – | – | – | – | – | – | – | –
15 | – | 4380 | 2800 | CS(=O)(=O)N[C@@H](C(=O)N1CCC[C@H]1C(=O)NCc1ccc(C(=N)N)cc1)C(c1ccccc1)c1ccccc1 | – | – | – | – | – | – | – | – | – | – | – | – | – | –
16 | 9.80 | – | 500 | N=C(N)c1cc(CNC(=O)[C@@H]2CCCN2C(=O)[C@H](NS(N)(=O)=O)C(c2ccccc2)c2ccccc2)cs1 | – | – | – | – | – | – | – | – | – | – | – | – | – | –
17 | 11.00 | 1480 | 1100 | N=C(N)c1ccc(CNC(=O)[C@@H]2CCCN2C(=O)[C@H](NS(N)(=O)=O)C(c2ccccc2)c2ccccc2)c(F)c1 | – | – | – | – | – | – | – | – | – | – | – | – | – | –
18 | 11.10 | 3430 | 2400 | N=C(N)c1ccc(CNC(=O)[C@@H]2CCCN2C(=O)[C@H](NS(N)(=O)=O)C(c2ccccc2)c2ccccc2)cc1F | – | – | – | – | – | – | – | – | – | – | – | – | – | –
19 | 10.70 | – | 2000 | N=C(N)c1csc(CNC(=O)[C@@H]2CCCN2C(=O)[C@H](NS(N)(=O)=O)C(c2ccccc2)c2ccccc2)c1 | – | – | – | – | – | – | – | – | – | – | – | – | – | –
20 | 8.85 | 18600 | 7100 | COC(=O)N[C@@H](C(=O)N1CCC[C@H]1C(=O)NCc1coc(C(=N)N)c1)C(c1ccccc1)c1ccccc1 | – | – | – | – | – | – | – | – | – | – | – | – | – | –
